ChEMBL document CHEMBL2407039 (Eur J Med Chem, 2013)
pIC50: −log10 of the molar value. In brackets after ≈: the same amount, converted by molar mass. Activity calls are given as the source filed them. The calls are words filed in the database; no cut-off is given here.

Assays:
DNA [1] = assay: Binding affinity to calf thymus DNA assessed as intercalation at 10 uM after 1 hr by fluorescence spectrophotometry; type: nucleic-acid assay; conditions: Bos taurus
In short: (§1)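 Fluorescence spectra were recorded at 25 °C. Compound was present at 10 µM with calf thymus DNA at 0–80 µM, in 20 mM Tris-HCl (pH 7.5) containing 1% DMSO.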

[2] = target: DNA topoisomerase 2-alpha (Homo sapiens) (UniProt P11388); assay: Inhibition of human topoisomerase 2 alpha-mediated decatenation of kinetoplast DNA at 100 uM after 30 mins by agarose gel electrophoresis in presence of ATP relative to control
Chain of DNA topoisomerase 2-alpha (Homo sapiens) (P11388 whole entry): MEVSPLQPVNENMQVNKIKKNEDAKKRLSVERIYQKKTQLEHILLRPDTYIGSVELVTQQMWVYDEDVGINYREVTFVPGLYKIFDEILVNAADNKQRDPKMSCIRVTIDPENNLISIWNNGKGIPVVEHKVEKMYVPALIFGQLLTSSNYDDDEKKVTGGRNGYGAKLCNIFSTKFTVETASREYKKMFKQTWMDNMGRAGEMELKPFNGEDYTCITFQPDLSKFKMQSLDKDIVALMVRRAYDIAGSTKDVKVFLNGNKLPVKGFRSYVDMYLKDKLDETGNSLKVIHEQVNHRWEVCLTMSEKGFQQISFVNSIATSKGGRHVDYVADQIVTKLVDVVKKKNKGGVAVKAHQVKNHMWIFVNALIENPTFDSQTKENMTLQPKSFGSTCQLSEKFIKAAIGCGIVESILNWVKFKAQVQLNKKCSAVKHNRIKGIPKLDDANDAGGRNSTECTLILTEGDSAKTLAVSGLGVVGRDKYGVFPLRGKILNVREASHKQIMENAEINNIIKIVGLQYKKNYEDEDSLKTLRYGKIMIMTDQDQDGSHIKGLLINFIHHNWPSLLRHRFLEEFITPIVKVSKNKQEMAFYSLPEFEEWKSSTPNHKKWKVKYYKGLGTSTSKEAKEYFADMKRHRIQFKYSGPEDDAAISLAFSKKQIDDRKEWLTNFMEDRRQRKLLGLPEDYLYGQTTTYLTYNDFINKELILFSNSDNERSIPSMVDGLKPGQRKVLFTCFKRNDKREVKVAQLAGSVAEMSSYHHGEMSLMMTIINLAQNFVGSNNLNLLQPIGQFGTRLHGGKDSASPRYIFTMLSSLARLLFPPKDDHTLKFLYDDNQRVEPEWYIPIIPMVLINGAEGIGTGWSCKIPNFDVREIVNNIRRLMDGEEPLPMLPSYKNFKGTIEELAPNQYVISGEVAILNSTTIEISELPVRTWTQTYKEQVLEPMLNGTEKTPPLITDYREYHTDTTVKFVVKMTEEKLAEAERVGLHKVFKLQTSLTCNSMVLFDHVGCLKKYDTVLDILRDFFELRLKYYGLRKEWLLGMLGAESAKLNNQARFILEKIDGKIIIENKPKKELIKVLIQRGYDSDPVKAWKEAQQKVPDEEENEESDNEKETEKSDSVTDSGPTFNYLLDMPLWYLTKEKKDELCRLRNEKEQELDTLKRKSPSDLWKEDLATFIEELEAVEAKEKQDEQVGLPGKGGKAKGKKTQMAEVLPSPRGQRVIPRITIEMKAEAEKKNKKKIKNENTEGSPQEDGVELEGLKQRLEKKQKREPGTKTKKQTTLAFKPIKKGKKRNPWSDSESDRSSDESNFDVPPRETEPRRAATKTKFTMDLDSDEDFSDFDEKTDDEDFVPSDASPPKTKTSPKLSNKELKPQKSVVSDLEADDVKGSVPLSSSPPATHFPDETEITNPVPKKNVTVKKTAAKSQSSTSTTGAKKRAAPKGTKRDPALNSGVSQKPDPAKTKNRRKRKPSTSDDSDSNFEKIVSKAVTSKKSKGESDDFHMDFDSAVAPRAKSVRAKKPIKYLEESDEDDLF
In short: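 ATP-dependent decatenation of 0.1 µg kinetoplast DNA by 1 unit of human topo IIα. Incubated 30 min at 37 °C in 50 mM Tris-HCl pH 8.0, 150 mM NaCl, 10 mM MgCl2, 2 mM ATP, 0.5 mM DTT. Gel images quantified by densitometry.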

MDA-MB-231 = assay: Cytotoxicity against human MDA-MB-231 cells after 72 hrs by sulforhodamine B assay; type: functional, cell-based; conditions: MDA-MB-231, 72 h
In short: (§2)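 Cells seeded and cultured overnight, then treated with increasing compound concentrations for 72 h. Fixed with 10% TCA, stained with sulforhodamine B, dye dissolved in 10 mM Tris-HCl, read at 515 nm. Inhibition taken relative to untreated control. IC50 by the Logit method; triplicate experiments.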

DNA [3] = assay: Binding affinity to calf thymus DNA assessed as intercalation after 1 hr by fluorescence spectrophotometric analysis; type: nucleic-acid assay; conditions: Bos taurus; in short: as §1
A549 = assay: Cytotoxicity against human A549 cells after 72 hrs by sulforhodamine B assay; type: functional, cell-based; conditions: A549, 72 h; in short: as §2
HL-60 = assay: Cytotoxicity against human HL60 cells after 72 hrs by MTT assay; type: functional, cell-based; conditions: HL-60, 72 h
In short: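 HL60 cells were treated with increasing compound concentrations for 72 h. MTT was then added for 4 h. Cells were lysed overnight at 37 °C in 10% SDS–5% isobutanol–12 mM HCl and read at 570 nm. Inhibition taken relative to control. IC50 by the Logit method; triplicate experiments.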

[4] = Cytotoxicity against human LO2 cells after 72 hrs by sulforhodamine B assay; type: cell-based; conditions: L02, 72 h; in short: as §2
[5] = Cytotoxicity against human GES-1 cells after 72 hrs by sulforhodamine B assay; type: cell-based; conditions: GES1, 72 h; in short: as §2
DNA [6] = assay: Binding affinity to calf thymus DNA assessed as intercalation at 20 uM after 2 hrs by circular dichroism spectrophotometry; type: nucleic-acid assay; conditions: Bos taurus
In short: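 Calf thymus DNA (100 µM) was incubated with compound (20 µM) in Tris-HCl buffer for 2 h at 25 °C. CD spectra were then analysed over 230–300 nm.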

[7] = target: Vascular endothelial growth factor receptor 2 (Homo sapiens, UniProt P35968); assay: Inhibition of KDR (unknown origin) using poly (Glu, Tyr)4:1 as substrate by ELISA
Chain of Vascular endothelial growth factor receptor 2 (P35968 whole entry): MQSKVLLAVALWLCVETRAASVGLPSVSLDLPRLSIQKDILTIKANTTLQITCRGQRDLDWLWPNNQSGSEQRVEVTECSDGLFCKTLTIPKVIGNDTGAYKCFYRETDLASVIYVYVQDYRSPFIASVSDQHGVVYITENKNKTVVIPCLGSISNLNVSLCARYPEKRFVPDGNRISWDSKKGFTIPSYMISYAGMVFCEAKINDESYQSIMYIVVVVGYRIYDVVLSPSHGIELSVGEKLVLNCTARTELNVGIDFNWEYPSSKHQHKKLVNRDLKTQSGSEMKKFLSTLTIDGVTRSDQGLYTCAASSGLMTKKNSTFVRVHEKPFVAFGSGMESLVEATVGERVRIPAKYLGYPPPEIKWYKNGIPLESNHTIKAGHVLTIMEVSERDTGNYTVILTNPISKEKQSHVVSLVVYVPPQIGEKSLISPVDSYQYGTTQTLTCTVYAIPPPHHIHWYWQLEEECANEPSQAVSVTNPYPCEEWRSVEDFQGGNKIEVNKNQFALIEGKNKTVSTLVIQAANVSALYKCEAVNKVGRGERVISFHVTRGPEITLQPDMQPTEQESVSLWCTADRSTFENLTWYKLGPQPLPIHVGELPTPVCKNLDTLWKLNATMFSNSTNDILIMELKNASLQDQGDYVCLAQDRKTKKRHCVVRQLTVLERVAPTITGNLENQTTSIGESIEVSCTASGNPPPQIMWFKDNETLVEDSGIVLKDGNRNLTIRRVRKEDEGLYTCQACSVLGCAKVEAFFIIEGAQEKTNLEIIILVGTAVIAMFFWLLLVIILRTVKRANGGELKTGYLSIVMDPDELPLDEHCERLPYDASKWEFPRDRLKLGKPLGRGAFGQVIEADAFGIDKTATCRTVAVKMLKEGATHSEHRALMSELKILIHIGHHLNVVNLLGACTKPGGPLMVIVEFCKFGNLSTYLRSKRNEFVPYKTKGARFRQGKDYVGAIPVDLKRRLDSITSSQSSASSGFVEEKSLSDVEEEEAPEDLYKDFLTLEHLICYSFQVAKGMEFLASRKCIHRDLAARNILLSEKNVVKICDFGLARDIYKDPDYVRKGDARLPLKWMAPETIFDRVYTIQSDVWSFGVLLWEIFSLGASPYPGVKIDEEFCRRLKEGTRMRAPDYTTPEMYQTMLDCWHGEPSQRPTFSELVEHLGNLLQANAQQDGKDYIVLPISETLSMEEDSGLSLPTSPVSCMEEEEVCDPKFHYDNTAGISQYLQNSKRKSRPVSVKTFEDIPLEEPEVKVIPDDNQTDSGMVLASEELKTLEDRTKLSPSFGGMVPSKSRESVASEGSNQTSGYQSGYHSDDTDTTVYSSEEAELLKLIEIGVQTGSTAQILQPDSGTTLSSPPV

[8] = target: Platelet-derived growth factor receptor alpha (Homo sapiens, UniProt P16234); assay: Inhibition of PDGFRalpha (unknown origin) using poly (Glu, Tyr)4:1 as substrate by ELISA
In short: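 ELISA on wells precoated with 2.5 µg/well poly(Glu,Tyr) 4:1. Reaction buffer was 50 mM HEPES pH 7.4, 20 mM MgCl2, 0.1 mM Na3VO4, 1 mM DTT, with 10 µM ATP; the reaction was started by adding kinase and run 1 h at 37 °C. Phosphotyrosine detected with PY99 and HRP anti-mouse IgG, o-phenylenediamine development, read at 490 nm.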

[9] = target: Platelet-derived growth factor receptor beta (Homo sapiens, UniProt P09619); assay: Inhibition of PDGFRbeta (unknown origin) using poly (Glu, Tyr)4:1 as substrate by ELISA
Chain of Platelet-derived growth factor receptor beta (P09619 whole entry): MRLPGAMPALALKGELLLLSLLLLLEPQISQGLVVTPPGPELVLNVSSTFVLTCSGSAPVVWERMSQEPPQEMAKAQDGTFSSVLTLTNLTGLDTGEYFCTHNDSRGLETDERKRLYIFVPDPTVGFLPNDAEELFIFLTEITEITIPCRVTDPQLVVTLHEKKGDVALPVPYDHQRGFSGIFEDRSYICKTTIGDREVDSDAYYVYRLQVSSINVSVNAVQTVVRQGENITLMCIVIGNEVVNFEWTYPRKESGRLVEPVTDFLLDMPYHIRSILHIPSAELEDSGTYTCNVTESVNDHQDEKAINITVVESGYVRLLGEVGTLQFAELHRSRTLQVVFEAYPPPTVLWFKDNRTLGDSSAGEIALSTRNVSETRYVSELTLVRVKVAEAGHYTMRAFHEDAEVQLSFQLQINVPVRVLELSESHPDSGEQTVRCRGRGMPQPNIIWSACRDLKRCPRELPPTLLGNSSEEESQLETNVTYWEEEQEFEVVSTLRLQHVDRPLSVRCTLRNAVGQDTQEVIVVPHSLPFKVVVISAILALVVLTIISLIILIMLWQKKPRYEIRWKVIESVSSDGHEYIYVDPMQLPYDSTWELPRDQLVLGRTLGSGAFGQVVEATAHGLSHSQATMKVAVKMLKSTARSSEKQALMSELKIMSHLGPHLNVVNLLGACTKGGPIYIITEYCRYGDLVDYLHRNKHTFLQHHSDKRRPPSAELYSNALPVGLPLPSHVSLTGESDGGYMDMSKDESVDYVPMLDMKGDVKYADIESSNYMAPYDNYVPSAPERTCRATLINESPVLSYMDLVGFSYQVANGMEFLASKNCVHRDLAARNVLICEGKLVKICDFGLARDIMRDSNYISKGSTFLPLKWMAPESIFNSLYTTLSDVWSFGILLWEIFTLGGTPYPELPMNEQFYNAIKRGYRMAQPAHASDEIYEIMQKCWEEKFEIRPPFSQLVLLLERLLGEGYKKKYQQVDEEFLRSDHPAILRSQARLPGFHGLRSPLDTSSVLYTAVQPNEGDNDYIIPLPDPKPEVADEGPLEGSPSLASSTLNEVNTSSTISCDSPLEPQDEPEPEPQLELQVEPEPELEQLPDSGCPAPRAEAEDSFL

[10] = target: T1, Fibroblast growth factor receptor 1 (Homo sapiens, UniProt P11362); assay: Inhibition of FGFR1 (unknown origin) using poly (Glu, Tyr)4:1 as substrate by ELISA
Target sequence in this assay (P11362 whole entry): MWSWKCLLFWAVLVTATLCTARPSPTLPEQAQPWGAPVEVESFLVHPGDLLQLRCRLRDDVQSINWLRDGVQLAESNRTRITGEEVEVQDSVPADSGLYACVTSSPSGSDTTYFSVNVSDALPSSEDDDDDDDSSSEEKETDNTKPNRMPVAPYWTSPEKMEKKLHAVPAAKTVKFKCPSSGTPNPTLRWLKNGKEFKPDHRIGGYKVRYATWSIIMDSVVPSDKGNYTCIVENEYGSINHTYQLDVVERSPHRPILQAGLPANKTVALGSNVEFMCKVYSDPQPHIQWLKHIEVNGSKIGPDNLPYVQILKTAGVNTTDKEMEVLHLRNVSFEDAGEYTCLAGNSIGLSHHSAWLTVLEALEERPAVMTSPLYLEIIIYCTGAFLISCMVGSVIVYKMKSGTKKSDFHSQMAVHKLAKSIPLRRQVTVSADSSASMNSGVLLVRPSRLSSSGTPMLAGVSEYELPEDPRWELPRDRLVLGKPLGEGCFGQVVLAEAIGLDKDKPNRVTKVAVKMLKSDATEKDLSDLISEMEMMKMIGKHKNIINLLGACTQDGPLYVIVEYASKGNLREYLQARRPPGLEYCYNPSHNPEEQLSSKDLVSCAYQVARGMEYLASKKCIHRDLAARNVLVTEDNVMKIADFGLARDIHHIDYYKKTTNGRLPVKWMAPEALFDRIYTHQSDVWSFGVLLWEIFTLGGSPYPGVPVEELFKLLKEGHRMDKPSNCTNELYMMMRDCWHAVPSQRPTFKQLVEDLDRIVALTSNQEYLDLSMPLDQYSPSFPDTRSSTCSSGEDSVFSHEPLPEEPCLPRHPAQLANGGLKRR

[11] = Solubility of the compound in PBS buffer at PH 7.4 after 24 hrs by UV-Visible spectrophotometry; type: physicochemical
HMEC-1 [12] = assay: Antiangiogenic activity in human HMEC1 cells assessed as growth inhibition after 72 hrs by SRB assay; type: functional, cell-based
In short: (§3)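 HMEC-1 cells seeded and cultured overnight, then exposed to graded compound concentrations for 72 h. Cells were fixed with 10% trichloroacetic acid and stained with sulforhodamine B. Dye was dissolved in 10 mM Tris-HCl and read at 515 nm. Inhibition = (1 − A515 treated/A515 control) × 100%.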

[13] = Antiangiogenic activity in human HMEC1 cells assessed as growth inhibition at 20 uM after 72 hrs by SRB assay; type: functional; conditions: HMEC-1, 72 h, read-out: GI; in short: as §3
[14] = target: T1, Fibroblast growth factor receptor 1; assay: Inhibition of FGFR1 in human HMEC1 cells assessed as reduction of bFGF-induced FGFR1 phosphorylation at Tyr 653/654 at 1.25 to 2.5 uM incubated for 10 hrs prior to bFGF challenge measured after 10 mins by Western blotting analysis; type: cell-based
In short: (§4)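 HMEC-1 cells were plated at 3 × 10⁵ cells/well and serum-starved 24 h. Cells were exposed to compound (10 h per the results text; methods state 12 h), then stimulated with 50 ng/mL bFGF for 10 min at 37 °C. Whole-cell lysates were run on 10% SDS-PAGE and blotted with antibodies to phospho-FGFR1, phospho-Erk and phospho-AKT, with GAPDH as loading control.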

[15] = target: T1, Fibroblast growth factor receptor 1; assay: Inhibition of FGFR1 in human HMEC1 cells assessed as reduction of bFGF-induced AKT phosphorylation at Ser 473 at 1.25 to 5 uM incubated for 10 hrs prior to bFGF challenge measured after 10 mins by Western blotting analysis; type: cell-based; in short: as §4
[16] = Antiangiogenic activity in human HMEC1 cells assessed as inhibition of serum-stimulated tube formation at 10 uM after 8 hrs by matrigel assay relative to control; type: functional; conditions: HMEC-1, 8 h
In short: (§5)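 Matrigel was set in 96-well plates (37 °C, 1 h) and seeded with HMEC-1 at 1 × 10⁵ cells/mL. Cells were cultured 8 h at 37 °C in MCDB131 with 20% FBS containing compound or control. Tubes were counted in five random fields by phase-contrast microscopy. Inhibition = [1 − tubes compound/tubes control] × 100%; mean ± SD, n = 3.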

[17] = target: T1, Fibroblast growth factor receptor 1; assay: Inhibition of FGFR1 in human HMEC1 cells assessed as inhibition of bFGF-induced FGFR1 phosphorylation at Tyr 653/654 incubated for 10 hrs prior to bFGF challenge measured after 10 mins by Western blotting analysis; type: cell-based; in short: as §4
[18] = target: T1, Fibroblast growth factor receptor 1; assay: Inhibition of FGFR1 in human HMEC1 cells assessed as reduction of bFGF-induced Erk1/2 phosphorylation at Thr 202/204 at 1.25 to 2.5 uM incubated for 10 hrs prior to bFGF challenge measured after 10 mins by Western blotting analysis; type: cell-based; in short: as §4
HMEC-1 [19] = assay: Antimigratory activity against human HMEC1 cells after 6 hrs by transwell Boyden chamber assay; type: functional, cell-based
In short: (§6)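 HMEC-1 suspension (5 × 10⁵ cells/mL) with compound or control was placed in the upper compartment of a transwell Boyden chamber. The lower compartment held MCDB131 with 20% FBS plus the same compound concentration. After 6 h at 37 °C, migrated cells were quantified by absorbance. Inhibition = [1 − (A compound − A blank)/(A control − A blank)] × 100%; mean ± SD, n = 3.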

[20] = Antiangiogenic activity in human HMEC1 cells assessed as inhibition of serum-stimulated tube formation at 5 uM after 8 hrs by matrigel assay relative to control; type: functional; conditions: HMEC-1, 8 h; in short: as §5
[21] = Antimigratory activity against human HMEC1 cells at 5 uM after 6 hrs by transwell Boyden chamber assay relative to control; type: functional; conditions: HMEC-1, 6 h; in short: as §6
HMEC-1 [22] = assay: Antiangiogenic activity in human HMEC1 cells assessed as inhibition of serum-stimulated tube formation after 8 hrs by matrigel assay; type: functional, cell-based; in short: as §5
[23] = Antiangiogenic activity in human HMEC1 cells assessed as growth inhibition at 40 uM after 72 hrs by SRB assay; type: functional; conditions: HMEC-1, 72 h, read-out: GI; in short: as §3
HMEC-1 [24] = assay: Antiangiogenic activity in human HMEC1 cells assessed as growth inhibition at <= 10 uM after 72 hrs by SRB assay; type: functional, cell-based; in short: as §3
[25] = Antimigratory activity against human HMEC1 cells at 10 uM after 6 hrs by transwell Boyden chamber assay relative to control; type: functional; conditions: HMEC-1, 6 h; in short: as §6

| SMILES | Activity (DNA [1]) | inhibition [2] | pIC50 (MDA-MB-231) | pIC50 (A549) | pIC50 (HL-60) | pIC50 [4] | pIC50 [5] | Activity (DNA [6]) | pIC50 [7] | pIC50 [8] | pIC50 [9] | pIC50 [10] | solubility at 24 h [11] | also measured |
| --- | --- | --- | --- | --- | --- | --- | --- | --- | --- | --- | --- | --- | --- | --- |
| CN(C)CCN1C(=O)c2cccc3cc(N)cc(c23)C1=O [AMONAFIDE] | inactive | 97.5% | 5.36 | 5.49 | 6.05 | 4.86 | 4.67 | – | – | – | – | – | – | Kb (DNA [3]): 2.1 ×10⁵ /M |
| CCN1C(=O)c2cccc3c(NCCNCCN(C)C)ccc(c23)C1=O | – | 86.7% | 4.61 | 4.50 | 4.77 | < 4.30 | < 4.30 | inactive | < 4.00 | < 4.00 | < 4.00 | < 4.00 | 46700 µM (≈ 16600 µg/mL) | – |
| CCCCCCCCN1C(=O)c2cccc3c(NCCNCCN(C)C)ccc(c23)C1=O | inactive | 99.8% | 5.07 | 5.11 | 5.68 | < 4.30 | < 4.30 | inactive | 4.31 | < 4.00 | < 4.30 | 4.74 | 264 µM (≈ 116 µg/mL) | growth inhibition (GI) (HMEC-1 [12]): Dose-dependent effect; inhibition of growth at 20 µM [13]: 68%; inhibition [14]: Active; inhibition [15]: Active; inhibition at 10 µM [16]: 70%; inhibition [17]: Dose-dependent effect; inhibition [18]: Active; inhibition (HMEC-1 [19]): Dose-dependent effect; inhibition at 5 µM [20]: 30%; inhibition at 5 µM [21]: 55%; inhibition (HMEC-1 [22]): Dose-dependent effect; inhibition of growth at 40 µM [23]: 99%; growth inhibition (GI) (HMEC-1 [24]): inactive; inhibition at 10 µM [25]: 70% |
| CCCCN1C(=O)c2cccc3c(NCCNCCN(C)C)ccc(c23)C1=O | – | 90.2% | 4.98 | 4.67 | 5.24 | < 4.30 | < 4.30 | inactive | < 4.00 | < 4.00 | < 4.00 | < 4.00 | 15400 µM (≈ 5890 µg/mL) | – |
| CCCCCCCCCCCCCCCCN1C(=O)c2cccc3c(NCCNCCN(C)C)ccc(c23)C1=O | inactive | 97.3% | 4.75 | 4.50 | 4.61 | < 4.30 | < 4.30 | inactive | < 4.00 | < 4.30 | < 4.30 | < 4.00 | 16 µM (≈ 8.81 µg/mL) | – |
| CCCCCCN1C(=O)c2cccc3c(NCCNCCN(C)C)ccc(c23)C1=O | – | 94.3% | 5.21 | 5.01 | 5.82 | < 4.30 | 4.34 | inactive | < 4.00 | < 4.00 | < 4.00 | < 4.00 | 430 µM (≈ 177 µg/mL) | – |
| CCCCCCCCCCCCN1C(=O)c2cccc3c(NCCNCCN(C)C)ccc(c23)C1=O | – | 96.6% | 5.18 | 4.72 | 5.74 | < 4.30 | < 4.30 | inactive | 4.56 | 4.58 | < 4.30 | 4.54 | 63 µM (≈ 31.2 µg/mL) | – |
| CN(C)CCNCCNc1ccc2c3c(cccc13)C(=O)N(C)C2=O | inactive | 97.1% | 5.10 | 4.61 | 5.11 | 4.87 | < 4.30 | inactive | < 4.00 | < 4.00 | < 4.00 | < 4.00 | 78400 µM (≈ 26700 µg/mL) | Kb (DNA [3]): 1.3 ×10⁵ /M |
